Consider four compounds from PMC10107787 (Chemistry (Weinheim an Der Bergstrasse, Germany), 2022).

SMILES strings stand for the structures.

Data set [1] in a line: Amide temperature coefficients by variable temperature 1H NMR. It is filed as physicochemical. In outline: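 Variable-temperature ¹H NMR at 500 MHz with a cryoprobe, using 16 scans and a 0.7 s relaxation delay. DMSO‑d₆ series ran from 25 to 65 or 20 to 60 °C; the CDCl₃ series ran from 10 to 50 °C; both used 10 °C steps. Each NH coefficient was calculated as (δ_high−δ_low)/(T_high−T_low), in ppb/K.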

The nature of data set [2]: Permeability across Caco-2 cell monolayers. The format is in vitro ADME. Conditions: human, Caco-2, ER (efflux ratio, Papp BA/Papp AB), Caco-2 cell monolayers, no inhibitors. Put shortly: (§1)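 Apical‑to‑basolateral and basolateral‑to‑apical Papp were measured across Caco‑2 monolayers. Efflux ratio is Papp BA/Papp AB. A parallel set was run with a cocktail of three inhibitors aimed at the three major efflux transporters. Papp AB is the mean±std of three repeats.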
For orientation: Caco-2 monolayers are a common model of the intestinal barrier.

The nature of data set [3]: LogD7.4, miniaturized shake-flask procedure. It is filed as physicochemical. Particulars: pH 7.4. In outline:
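Measured in three repeats, and the reported logD is their mean.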

The test system of another data set is Caco‐2 cell monolayers. In words: Permeability across Caco-2 cell monolayers. It is filed as in vitro ADME. Put shortly:
as §1

Usually efflux ratio stands for the permeability from basolateral to apical divided by that in the opposite direction, in the common usage. Turning to `COC(=O)N[C@H](C(=O)N[C@@H](Cc1ccccc1)[C@@H](O)CN(Cc1ccc(-c2ccccn2)cc1)NC(=O)[C@@H](NC(=O)OC)C(C)(C)C)C(C)(C)C` [Atazanavir], the “Temperature coefficient, CDCl3” value is −2.0 ppb/K in data set [1] (atazanavir proton 4‐NH) and −1.0 ppb/K in data set [1] (atazanavir proton 15‐NH). For the same compound, the “Temperature coefficient, DMSO‐d6” value is −9.8 ppb/K in data set [1] (atazanavir proton 4‐NH), −4.3 ppb/K in data set [1] (atazanavir proton 7‐NH), −3.5 ppb/K in data set [1] (atazanavir proton 12‐NH) and −6.5 ppb/K in data set [1] (atazanavir proton 15‐NH). Moreover, the efflux ratio in data set [2] stood at 40.
Usually logD stands for lipophilicity at a set pH, counting ionised and neutral species. `C=C[C@@H]1C[C@]1(NC(=O)[C@@H]1C[C@@H](Oc2ncc(OC)c3ccc(Cl)cc23)CN1C(=O)[C@@H](NC(=O)OC(C)(C)C)C(C)(C)C)C(=O)NS(=O)(=O)C1CC1` [Asunaprevir]: the “Temperature coefficient, CDCl3” value in data set [1] (asunaprevir proton 1’’’‐NH) is reported as −4.3 ppb/K; in data set [1] (asunaprevir proton 1’’’’‐NH), −4.3 ppb/K; in data set [1] (asunaprevir proton 2’‐NH) it was −0.3 ppb/K. In addition, the “Temperature coefficient, DMSO‐d6” value in data set [1] (asunaprevir proton 1’’’‐NH) is reported as −2.8 ppb/K; in data set [1] (asunaprevir proton 1’’’’‐NH), −3.5 ppb/K; in data set [1] (asunaprevir proton 2’‐NH), 1.5 ppb/K. For the same compound, the efflux ratio in data set [2] was determined as 270. The logD in data set [3] turned out to be 3.1.
Regarding `COC(=O)N[C@H](C(=O)N1CCC[C@H]1c1nc(-c2ccc(-c3ccc(-c4c[nH]c([C@@H]5CCCN5C(=O)[C@@H](NC(=O)OC)C(C)C)n4)cc3)cc2)c[nH]1)C(C)C` [Daclatasvir], in data set [1] (daclatasvir proton 2’’’‐NH), the “Temperature coefficient, CDCl3” value is on record as −3.3 ppb/K and the “Temperature coefficient, DMSO‐d6” value was −3.8 ppb/K. The efflux ratio in data set [2] was 38. This compound also gave a logD in data set [3] of 3.9.
Consider `COc1ccc2c(O[C@@H]3C[C@H]4C(=O)N[C@]5(C(=O)NS(=O)(=O)C6CC6)C[C@H]5/C=C\CCCCN(C)C(=O)[C@@H]4C3)cc(-c3nc(C(C)C)cs3)nc2c1C` [Simeprevir], for which, in data set [1] (simeprevir proton 1’’’‐NH), the “Temperature coefficient, CDCl3” value is −8.8 ppb/K and the “Temperature coefficient, DMSO‐d6” value was −2.5 ppb/K. For the same compound, in data set [1] (simeprevir proton 13‐NH), the “Temperature coefficient, CDCl3” value is given as −1.3 ppb/K and the “Temperature coefficient, DMSO‐d6” value is −1.0 ppb/K. In addition, the “ER+Inhibitors” value in the data set on Caco‐2 cell monolayers (Caco-2, in the presence of the efflux inhibitor cocktail) was “highest efflux ratio”. Besides, the “ER (efflux ratio, Papp BA/Papp AB)” value with Caco‐2 cell monolayers (Caco-2 cell monolayers, no inhibitors) is given as “largest”. Further, the efflux ratio in data set [2] was found to be 330. This compound also gave a logD in data set [3] of 3.7.
